ChEMBL document CHEMBL1147363, “Inhibitory effect of carnosic acid on HIV-1 protease in cell-free assays [corrected]” (J Nat Prod, 1993)
Values after ≈ are worked out from the molar mass of the structure shown. Active and inactive are the calls of the source. No cut-off for these calls is given here.

Tests used:
Cathepsin D (Bos taurus) = target: T1, Cathepsin D (Bos taurus) (UniProt P80209); test: Inhibition of bovine spleen cathepsin D up to 10 ug/ml
T1 sequence (whole entry): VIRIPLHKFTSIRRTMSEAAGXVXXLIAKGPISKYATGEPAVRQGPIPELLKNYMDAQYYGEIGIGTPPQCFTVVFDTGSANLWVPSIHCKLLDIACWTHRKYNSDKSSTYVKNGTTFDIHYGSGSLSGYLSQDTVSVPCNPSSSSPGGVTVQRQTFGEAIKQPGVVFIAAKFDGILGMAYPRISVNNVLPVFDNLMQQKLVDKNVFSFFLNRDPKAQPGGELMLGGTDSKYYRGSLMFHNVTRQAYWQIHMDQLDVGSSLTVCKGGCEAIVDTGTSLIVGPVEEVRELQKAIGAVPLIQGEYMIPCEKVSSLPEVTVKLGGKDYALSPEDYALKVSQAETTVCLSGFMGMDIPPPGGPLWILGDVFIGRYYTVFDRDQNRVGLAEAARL
Outline: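 Cathepsin D purified from bovine spleen, 40 nM final. Compound (DMSO stock diluted in 0.1 M Na acetate pH 3.5) preincubated with enzyme 10 min. 2% hemoglobin substrate added, 10 min at 37°. Stopped with 0.33 M trichloroacetic acid. Soluble products treated with NaOH and Folin-Ciocalteu reagent; absorbance read at 750 nm. Tested up to 10 μg/ml.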

[1] = target: Protease (Human immunodeficiency virus 1) (UniProt Q9YQ12); test: Inhibition of HIV1 recombinant protease expressed in Escherichia coli BL21 (DE3) cells by SDS-PAGE
Chain of Protease (Human immunodeficiency virus 1) (Q9YQ12 as listed by the source): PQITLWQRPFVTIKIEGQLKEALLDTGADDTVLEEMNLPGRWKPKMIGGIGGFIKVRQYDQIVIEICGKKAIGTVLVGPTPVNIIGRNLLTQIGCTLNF

Sus scrofa = species: Sus scrofa; test: Inhibition of pig pepsin up to 10 ug/ml
Outline: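 Porcine pepsin, 40 nM final. Compound stock diluted in 0.01 M HCl and preincubated with enzyme 10 min at room temperature. 2% hemoglobin substrate (pH 1.8) added, 10 min at 37°. Stopped with 0.33 M TCA; activity by modified Anson hemoglobin method. Tested up to 10 μg/ml.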

H9 = test: Cytotoxicity against human H9 cells after 3 or 5 days by XTT assay; format: cell-based; conditions: h9, 120 h
Outline: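 Cells seeded at 1×10^5 per well with graded compound concentrations and grown at 36° for 3 or 5 days depending on cell type. XTT (1 mg/ml, with 0.025 mM phenazine methosulfate) added, 1 h at 36°, OD450 read. TC90 is the concentration giving 90% reduction in viable cells.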

[2] = tested on: Human immunodeficiency virus 1; test: Antiviral activity against HIV1 replication infected in human MT2 cells assessed as reduction in plaque formation after 3 days by MTT assay; format: functional; conditions: Human immunodeficiency virus 1, MT2, 72 h
Outline: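 MT-2 cells pretreated 30 min at room temperature with compound (DMSO stock diluted in RPMI), infected with HIV-1 (3b or rf) 1 h at 36°, washed, then grown 3 days in compound-containing RPMI. Progeny titre measured by plaque assay on poly-L-lysine-coated MT-2 monolayers under agarose overlays, stained with MTT. Activity expressed as percent reduction in titre versus untreated virus; IC90 reported.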

SMILES	Activity (Cathepsin D (Bos taurus))	IC90 [1]	Activity (Sus scrofa)	TC90 (H9)	IC90 [2]
COc1c(C(C)C)cc2c(c1OC)[C@@]13CCCC(C)(C)[C@@H]1C[C@@H]2OC3=O	inactive	> 10 µg/mL	inactive		
CC(C)c1cc2c(c(O)c1O)[C@@]1(C(=O)O)CCCC(C)(C)[C@@H]1CC2 [CARNOSIC ACID]	inactive	0.08 µg/mL	inactive	0.36 µg/mL (≈ 1.08 µM)	0.32 µg/mL (≈ 0.963 µM)
CC(C)c1cc2c(c(O)c1O)[C@@]13CCCC(C)(C)[C@@H]1[C@H](OC3=O)[C@H]2O	inactive	0.6 µg/mL	inactive		
CC(C)c1cc2c(c(O)c1O)[C@@]13CCCC(C)(C)[C@@H]1C[C@@H]2OC3=O	inactive	> 10 µg/mL	inactive		

The next lines start with results.

Activity (Cathepsin D (Bos taurus))	IC90 [1]	Activity (Sus scrofa)	SMILES	TC90 (H9)	IC90 [2]
inactive	1.5 µg/mL	inactive	CO[C@H]1c2cc(C(C)C)c(O)c(O)c2[C@@]23CCCC(C)(C)[C@@H]2[C@@H]1OC3=O		
inactive	1.7 µg/mL	inactive	CCO[C@H]1c2cc(C(C)C)c(O)c(O)c2[C@@]23CCCC(C)(C)[C@@H]2[C@@H]1OC3=O		
